The record followed here is ChEMBL document CHEMBL1629582, “Novel nucleotide human immunodeficiency virus reverse transcriptase inhibitor GS-9148 with a low nephrotoxic potential: characterization of renal transport and accumulation” (Antimicrob Agents Chemother, 2009).

Data set [1] concerns the target T1, Solute carrier family 22 member 6 (Homo sapiens, UniProt Q4U2R8).
T1 sequence (Q4U2R8 whole entry): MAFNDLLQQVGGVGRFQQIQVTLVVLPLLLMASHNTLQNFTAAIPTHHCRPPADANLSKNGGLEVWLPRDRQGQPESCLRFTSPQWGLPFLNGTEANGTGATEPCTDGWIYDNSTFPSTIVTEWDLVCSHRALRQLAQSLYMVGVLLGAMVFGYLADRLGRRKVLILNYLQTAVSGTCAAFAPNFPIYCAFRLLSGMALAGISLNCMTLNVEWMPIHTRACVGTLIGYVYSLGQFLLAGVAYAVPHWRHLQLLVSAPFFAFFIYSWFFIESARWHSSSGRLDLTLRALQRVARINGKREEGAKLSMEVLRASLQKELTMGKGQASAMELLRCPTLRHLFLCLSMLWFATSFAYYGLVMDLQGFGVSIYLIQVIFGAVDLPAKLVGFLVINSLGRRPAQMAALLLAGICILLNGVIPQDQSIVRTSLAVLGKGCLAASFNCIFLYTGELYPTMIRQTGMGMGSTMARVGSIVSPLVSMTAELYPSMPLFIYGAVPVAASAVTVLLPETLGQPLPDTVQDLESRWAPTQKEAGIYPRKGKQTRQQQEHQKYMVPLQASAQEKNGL
In words: Activity of human OAT1 transfected in CHO cells measured per 10^6 cells. The data set is classed as cell-based. In short, it runs like this:
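Radiolabelled substrate at various concentrations incubated 20 min at 37°C with CHO cells stably expressing hOAT1 in Waymouth buffer (pH 7.2). Cells washed in ice-cold PBS, lysed in 0.3% Triton X-100, uptake read by scintillation counting. Km and Vmax fitted by Michaelis-Menten. Two independent experiments in duplicate, mean ± SD.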

Data set [2] can be described thus: Cytotoxicity against CHO cells after 120 hrs by Cell-Titer Glo assay. It counts as cell-based, Cricetulus griseus. As to conditions: chinese hamster; call rule not given here. An outline of the steps:
(§1)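 CHO cells carrying hOAT1 or empty vector were seeded in parallel at 3 × 10³/well. After 24 h, serial drug dilutions were added in triplicate and incubated 120 h. Viability was read by luminescence relative to untreated wells. CC50 was taken by nonlinear regression from two independent experiments, mean ± SD.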

The nature of data set [3]: Drug uptake in human kidney cortex at 5 uM by liquid scintillation counting in presence of 500 uM of probenecid. The data set is classed as ADME, tissue-based.
The nature of data set [4]: Percent of urinary material present as GS-9148 in dog urine at 3 mg/kg, po.
Data set [5] concerns CHO. Kind of data set: Cellular uptake in CHO cells expressing hOAT1 at 10 uM by liquid scintillation counting relative to control. The following applies: chinese hamster. It counts as ADME, cell-based, Cricetulus griseus. In short, it runs like this:
(§2)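 Radiolabeled nucleotide at 10 μM was incubated at 37°C in Waymouth buffer pH 7.2 with transporter-expressing cells (CHO-hOAT1 or BHK-hOAT3) and matching empty-vector control cells, with or without 500 μM probenecid. Uptake was sampled at several time points, with longer times for hOAT3. Washed cells were lysed in Triton X-100 and counted by scintillation. Two independent experiments in duplicate, mean ± SD; two-tailed paired t test.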

A short description of data set [6]: Renal clearance in dog urine at 3 mg/kg, po. It counts as ADME, organism-based, Canis lupus familiaris. More on the design: dose 3 mg/kg, route oral. As to conditions: read-out: CL_renal (converted). An outline of the steps:
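Fasted dogs were given 3.0 mg/kg [14C]prodrug (10 μCi/kg) in 50 mM citrate pH 2.2 by oral gavage. Urine was collected on dry ice over 0–8 and 8–24 h and counted by scintillation. Parent nucleotide in pooled 0–24 h urine was measured by radio-HPLC on a C18 column with an ammonium formate/acetonitrile gradient. Renal clearance = 24-h urinary amount / 24-h plasma exposure / body weight; three dogs.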

Data set [7] can be described thus: Cellular uptake in BHK21 cells expressing hOAT3 at 10 uM by liquid scintillation counting in presence of 500 uM of probenecid relative to control. It counts as ADME, cell-based, Mesocricetus auratus. As to conditions: hamster, bhk-21, 10 µM. An outline of the steps: as §2
Data set [8] can be described thus: Cellular uptake in human HEK293T cells expressing MRP4 efflux transporter at 5 uM by liquid scintillation counting in presence of 30 uM efflux inhibitor MK-571 relative to control. As to conditions: hek-293t.
Data set [9] can be described thus: Cellular uptake in human HEK293T cells expressing MRP4 efflux transporter assessed as accumulation of GS-9148 metabolite at 5 uM by liquid scintillation counting relative to control. The data set is classed as ADME, cell-based. As to conditions: hek-293t.
The subject of the next data set is OAT1. Kind of data set: Cytotoxicity against CHO cells expressing hOAT1 after 120 hrs by Cell-Titer Glo assay. It counts as ADME, cell-based, Cricetulus griseus. As to conditions: chinese hamster. An outline of the steps:
as §1

Data set [10] relates to CHO. In words: Cellular uptake in CHO cells expressing hOAT1 at 10 uM by liquid scintillation counting in presence of 500 uM of probenecid relative to control. It counts as ADME, cell-based, Cricetulus griseus. As to conditions: chinese hamster. An outline of the steps: as §2
A short description of data set [11]: Cellular uptake in human HEK293T cells expressing MRP4 efflux transporter at 5 uM by liquid scintillation counting relative to control. As to conditions: hek-293t.
Data set [12] is described as follows: Cellular uptake in BHK21 cells expressing hOAT3 at 10 uM by liquid scintillation counting relative to control. The following applies: hamster, bhk-21, 10 µM. It counts as ADME, cell-based, Mesocricetus auratus. An outline of the steps: as §2
A short description of data set [13]: Drug level in dog kidney at 3 mg/kg, po after 24 hrs by liquid scintillation counting. On the set-up: dose 3 mg/kg, route oral. It counts as ADME, organism-based, Canis lupus familiaris. The following applies: in vivo. An outline of the steps: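 Three fasted dogs were given 3.0 mg/kg [14C]prodrug (10 μCi/kg) orally in 50 mM citrate pH 2.2. Kidneys were excised at 24 h, rinsed, blotted and weighed, then combusted and counted by scintillation. Values are μg equivalents per gram tissue, mean ± SD of three dogs.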

A short description of data set [14]: AUC (0 to 24 hrs) in dog at 3 mg/kg, po. The data set is classed as ADME, organism-based, Canis lupus familiaris. On the set-up: time < 24 hr, dose 3 mg/kg, route oral. As to conditions: plasma.
A further data set deals with T2, OAT1 (SLC22A6) (Homo sapiens, UniProt Q4U2R8).
T2 sequence (Q4U2R8 whole entry): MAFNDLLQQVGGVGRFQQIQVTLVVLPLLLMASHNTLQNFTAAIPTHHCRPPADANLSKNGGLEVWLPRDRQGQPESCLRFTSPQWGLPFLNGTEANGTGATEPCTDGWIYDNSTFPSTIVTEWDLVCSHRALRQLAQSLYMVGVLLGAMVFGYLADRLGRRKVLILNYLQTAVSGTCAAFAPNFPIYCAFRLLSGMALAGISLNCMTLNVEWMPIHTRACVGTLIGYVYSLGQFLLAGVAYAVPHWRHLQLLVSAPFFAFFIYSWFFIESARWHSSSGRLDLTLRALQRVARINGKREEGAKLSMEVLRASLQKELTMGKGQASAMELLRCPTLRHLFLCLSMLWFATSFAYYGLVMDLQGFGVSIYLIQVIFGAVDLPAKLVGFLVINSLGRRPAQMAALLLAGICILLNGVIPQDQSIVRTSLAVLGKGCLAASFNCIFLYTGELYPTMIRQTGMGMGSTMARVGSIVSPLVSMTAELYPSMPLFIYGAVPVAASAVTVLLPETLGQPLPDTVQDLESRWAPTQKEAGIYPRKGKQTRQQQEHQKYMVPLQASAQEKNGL
Kind of data set: (§3) Activity of human OAT1 transfected in CHO cells. The data set is classed as cell-based. An outline of the steps: (§4)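 CHO cells stably transfected with human OAT1, with empty-vector CHO cells run in parallel, seeded 48 h ahead. Radiolabeled substrate was given at a range of concentrations for 20 min at 37°C in Waymouth buffer pH 7.2. Cells were washed in ice-cold PBS, lysed in Triton X-100 and counted by scintillation. Km and Vmax came from Michaelis-Menten fitting; two independent experiments in duplicate, mean ± SD.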

Substrate in data set [15]: Nc1ncnc2c1ncn2[C@@H]1O[C@H](OCP(=O)(O)O)C=C1F
In words: (§5) Activity of human OAT3 transfected in BHK-21 cells. The data set is classed as cell-based. An outline of the steps:
(§6)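 BHK-21 cells stably transfected with human OAT3 (the clone with highest probenecid-sensitive uptake), with empty-vector BHK cells in parallel, seeded on fibronectin 24 h ahead. Radiolabeled substrate was given at a range of concentrations for 120 min at 37°C in Waymouth buffer pH 7.2. Lysates were counted by scintillation. Km and Vmax came from Michaelis-Menten fitting; two independent experiments in duplicate.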

Substrate in data set [16]: C[C@H](Cn1cnc2c(N)ncnc21)OCP(=O)(O)O
Described as §5. It counts as cell-based. An outline of the steps:
as §6

Substrate in data set [17]: Nc1ncnc2c1ncn2CCOCP(=O)(O)O
The description is as §5. It counts as cell-based. An outline of the steps: as §6

Substrate in data set [18]: Nc1ncnc2c1ncn2[C@@H]1O[C@H](OCP(=O)(O)O)C=C1F
Described as §3. It counts as cell-based. An outline of the steps:
as §4

What is called Vmax is the rate approached at saturating substrate. By CC50 is commonly meant the concentration that lowers cell viability or growth by half. A lower CC50 goes with greater toxicity to the cells. Take `Nc1ncnc2c1ncn2CCOCP(=O)(O)O` [ADEFOVIR]: the Vmax in data set [1] is reported as 46 pmol/min. The CC50 at 120 h in [2] was not below 2000 µM. For the same molecule, the Drug uptake result in data set [3] is “Active”.
Broadly, the AUC(0-t) is the area under the concentration-time curve up to a stated or last time point. Higher therefore signals more exposure. On to `Nc1ncnc2c1ncn2[C@@H]1O[C@H](OCP(=O)(O)O)C=C1F` [GS-9148], for which, in data set [4], the percent of urinary material as GS-9148 is 84%. The Drug uptake result in the data set with CHO [5] was “Active”; in data set [7], “Not Active”; in data set [8], “Active”; in data set [9], “Active”; with CHO [10], “Not Active”; in data set [11], “Not Active”. Moreover, the figures for the Drug uptake entry in data set [12] and in data set [13] were “Active” and 2.49 µg/g, respectively. Also, in [6], the CL renal is 7.83 mL/min/kg. The midpoint of cytotoxicity in the data set with OAT1, the CC50 at 120 h, lay at 435 µM. This molecule also gave an exposure AUC(0-t) at 24 h in data set [14] of 4.9 µM·h.
For orientation: Km means the substrate concentration at which the rate is half of its maximum. As for `C[C@H](Cn1cnc2c(N)ncnc21)OCP(=O)(O)O` [TENOFOVIR ANHYDROUS], the maximal velocity (Vmax) in data set [1] worked out at 110 pmol/min. Further, the Km at OAT1 (SLC22A6) came to 33.8 µM.
Turning to `Nc1ccn(C[C@@H](CO)OCP(=O)(O)O)c(=O)n1.O.O` [CIDOFOVIR], the Vmax in [1] was 103 pmol/min. The CC50 at 120 h stood at 520 µM in data set [2] and 3 µM in the data set on OAT1.

B1: Organic anion transporter 3 (Homo sapiens) (protein)
chain: MTFSEILDRVGSMGHFQFLHVAILGLPILNMANHNLLQIFTAATPVHHCRPPHNASTGPWVLPMGPNGKPERCLRFVHPPNASLPNDTQRAMEPCLDGWVYNSTKDSIVTEWDLVCNSNKLKEMAQSIFMAGILIGGLVLGDLSDRFGRRPILTCSYLLLAASGSGAAFSPTFPIYMVFRFLCGFGISGITLSTVILNVEWVPTRMRAIMSTALGYCYTFGQFILPGLAYAIPQWRWLQLTVSIPFFVFFLSSWWTPESIRWLVLSGKSSKALKILRRVAVFNGKKEEGERLSLEELKLNLQKEISLAKAKYTASDLFRIPMLRRMTFCLSLAWFATGFAYYSLAMGVEEFGVNLYILQIIFGGVDVPAKFITILSLSYLGRHTTQAAALLLAGGAILALTFVPLDLQTVRTVLAVFGKGCLSSSFSCLFLYTSELYPTVIRQTGMGVSNLWTRVGSMVSPLVKITGEVQPFIPNIIYGITALLGGSAALFLPETLNQPLPETIEDLENWSLRAKKPKQEPEVEKASQRIPLQPHGPGLGSS
Take B1: the Michaelis-Menten constant (Km) in data set [15] is 1220 µM; in data set [16], 770 µM; in data set [17], 1220 µM. Further, the Vmax in data set [15] came to 1.95e-05 µmol/min; in data set [16], 2.87e-05 µmol/min; in data set [17], 0.000131 µmol/min.

B2: Solute carrier family 22 member 6 (Homo sapiens) (protein)
chain: MAFNDLLQQVGGVGRFQQIQVTLVVLPLLLMASHNTLQNFTAAIPTHHCRPPADANLSKNGGLEVWLPRDRQGQPESCLRFTSPQWGLPFLNGTEANGTGATEPCTDGWIYDNSTFPSTIVTEWDLVCSHRALRQLAQSLYMVGVLLGAMVFGYLADRLGRRKVLILNYLQTAVSGTCAAFAPNFPIYCAFRLLSGMALAGISLNCMTLNVEWMPIHTRACVGTLIGYVYSLGQFLLAGVAYAVPHWRHLQLLVSAPFFAFFIYSWFFIESARWHSSSGRLDLTLRALQRVARINGKREEGAKLSMEVLRASLQKELTMGKGQASAMELLRCPTLRHLFLCLSMLWFATSFAYYGLVMDLQGFGVSIYLIQVIFGAVDLPAKLVGFLVINSLGRRPAQMAALLLAGICILLNGVIPQDQSIVRTSLAVLGKGCLAASFNCIFLYTGELYPTMIRQTGMGMGSTMARVGSIVSPLVSMTAELYPSMPLFIYGAVPVAASAVTVLLPETLGQPLPDTVQDLESRWAPTQKEAGIYPRKGKQTRQQQEHQKYMVPLQASAQEKNGL
Regarding B2, in data set [18], the Km worked out at 259 µM and the Vmax amounted to 7.8e-06 µmol/min.
